Measurements published in ChEMBL document CHEMBL4339222, “Covalent Inhibitors of Plasmodium falciparum Glyceraldehyde 3-Phosphate Dehydrogenase with Antimalarial Activity in Vitro” (ACS Med Chem Lett, 2019).
pIC50: −log10 of the molar value. Active and inactive are the calls of the source. No cut-off for these calls is given here.

Tests used:
[1] = Selectivity index, ratio of IC50 for human HMEC1 cells to IC50 for antimalarial activity against CQ-resistant Plasmodium falciparum W2 infected in human type A-positive red blood cells; assay type: toxicity; details: read-out: Ratio IC50
Procedure, shortened: (§1)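 SI taken as HMEC-1 IC50 divided by antiplasmodial IC50. […] Each value is the mean of three experiments done in duplicate, with SD.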

Plasmodium falciparum [2] = experiment: Inhibition of recombinant His-tagged Plasmodium falciparum GAPDH expressed in Escherichia coli assessed as reduction in NADH formation by measuring Kinact/Ki ratio in presence of NAD+, DL-glyceraldehyde 3-phosphate and GAPDH by spectrophotometry based Ferdinand assay
HMEC-1 = experiment: Cytotoxicity in human HMEC1 cells assessed as reduction in cell viability incubated for 72 hrs by MTT assay; assay type: cell-based; details: HMEC-1, 72 h
Procedure, shortened: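 Human endothelial HMEC-1 cells exposed to compound for 72 h, then viability read by MTT (tetrazolium reduction) assay. Values are the mean ± SD of three separate experiments, each run in duplicate.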

Plasmodium falciparum [3] = experiment: Antimalarial activity against CQ-resistant Plasmodium falciparum W2 infected in human type A-positive red blood cells assessed as inhibition of parasite growth incubated for 72 hrs by spectrophotometry based parasite lactate dehydrogenase assay; assay type: functional, organism-based; details: for pIC50: Plasmodium falciparum, W2, 72 h, read-out: IC50
Procedure, shortened: (§2)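 pLDH assay on P. falciparum D10 and W2 blood-stage cultures exposed to compound for 72 h; chloroquine run as control. IC50 values are the mean of three separate experiments, each done in duplicate, with SD.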

[4] = Selectivity index, ratio of IC50 for human HMEC1 cells to IC50 for antimalarial activity against CQ-susceptible Plasmodium falciparum D10 infected in human type A-positive red blood cells; assay type: toxicity; details: read-out: Ratio IC50; procedure, shortened: as §1
Plasmodium falciparum [5] = experiment: Antimalarial activity against CQ-susceptible Plasmodium falciparum D10 infected in human type A-positive red blood cells assessed as inhibition of parasite growth incubated for 72 hrs by spectrophotometry based parasite lactate dehydrogenase assay; assay type: functional, organism-based; details: for pIC50: Plasmodium falciparum, D10, 72 h, read-out: IC50; procedure, shortened: as §2

**Q.** With N[C@H](C(=O)NCc1ccc([N+](=O)[O-])cc1)[C@@H]1CC(Br)=NO1 as the compound, how does the selectivity ratio [1] read?
**A.** Its selectivity ratio is 50.1.

**Q.** And the Ratio (Plasmodium falciparum [2])?
**A.** The Ratio was 1.9 s⁻¹ M⁻¹.

**Q.** What about the pIC50 (HMEC-1) of the same compound?
**A.** Its pIC50 is 4.44.

**Q.** And the pIC50 (Plasmodium falciparum [3])?
**A.** The pIC50 was 6.14.

**Q.** And the selectivity ratio [4]?
**A.** The selectivity ratio was 45.7.

**Q.** What about the pIC50 (Plasmodium falciparum [5]) of the same compound?
**A.** The pIC50 was 6.10.

**Q.** For N[C@H](CS(=O)(=O)Cc1ccccc1)[C@H]1CC(Br)=NO1, which Ratio (Plasmodium falciparum [2]) is on record?
**A.** The Ratio was 1.6 s⁻¹ M⁻¹.

**Q.** And the IC50 (Plasmodium falciparum [3])?
**A.** The IC50 was “Not Active”.

**Q.** And the IC50 (Plasmodium falciparum [5])?
**A.** Its IC50 is “Not Active”.

**Q.** For N[C@H](COCc1ccccc1)[C@@H]1CC(Br)=NO1, which Ratio (Plasmodium falciparum [2]) is on record?
**A.** The Ratio was 2.6 s⁻¹ M⁻¹.

**Q.** What about the IC50 (Plasmodium falciparum [3]) of the same compound?
**A.** The IC50 was “Not Active”.

**Q.** What about the IC50 (Plasmodium falciparum [5]) of the same compound?
**A.** The IC50 was “Not Active”.

**Q.** For N[C@H](CS(=O)(=O)Cc1ccccc1)[C@@H]1CC(Br)=NO1, which Ratio (Plasmodium falciparum [2]) is on record?
**A.** Its Ratio is “inactive”.

**Q.** Which results are given for N[C@H](C(=O)NCCc1ccccc1)[C@@H]1CC(Br)=NO1?
**A.** selectivity ratio [1]: > 400; Ratio (Plasmodium falciparum [2]): 0.4 s⁻¹ M⁻¹; pIC50 (HMEC-1): < 4.00; pIC50 (Plasmodium falciparum [3]): 6.60; selectivity ratio [4]: > 357; pIC50 (Plasmodium falciparum [5]): 6.55

**Q.** Which Ratio (Plasmodium falciparum [2]) does the source give for N[C@H](CSCc1ccccc1)[C@H]1CC(Br)=NO1 here?
**A.** Its Ratio is 0.2 s⁻¹ M⁻¹.

**Q.** What about the IC50 (Plasmodium falciparum [3]) of the same compound?
**A.** The IC50 was “Not Active”.

**Q.** And the IC50 (Plasmodium falciparum [5])?
**A.** Its IC50 is “Not Active”.

**Q.** Which results are given for N[C@H](C(=O)OCc1ccccc1)[C@@H]1CC(Br)=NO1?
**A.** selectivity ratio [1]: > 250; Ratio (Plasmodium falciparum [2]): 6.6 s⁻¹ M⁻¹; pIC50 (HMEC-1): < 4.19; pIC50 (Plasmodium falciparum [3]): 6.59; selectivity ratio [4]: > 176; pIC50 (Plasmodium falciparum [5]): 6.43

**Q.** With N[C@H](C(=O)O)[C@@H]1CC(Br)=NO1 as the compound, how does the selectivity ratio [1] read?
**A.** The selectivity ratio was 57.9.

**Q.** And the Ratio (Plasmodium falciparum [2])?
**A.** The Ratio was 0.7 s⁻¹ M⁻¹.

**Q.** And the pIC50 (HMEC-1)?
**A.** Its pIC50 is 4.71.

**Q.** And the pIC50 (Plasmodium falciparum [3])?
**A.** Its pIC50 is 6.47.

**Q.** And the selectivity ratio [4]?
**A.** Its selectivity ratio is 56.3.

**Q.** What about the pIC50 (Plasmodium falciparum [5]) of the same compound?
**A.** Its pIC50 is 6.46.

**Q.** For N[C@H](C(=O)NCc1ccc(F)cc1)[C@@H]1CC(Br)=NO1, which Ratio (Plasmodium falciparum [2]) is on record?
**A.** Its Ratio is “inactive”.

**Q.** With COc1ccc(CNC(=O)[C@@H](N)[C@@H]2CC(Br)=NO2)cc1 as the compound, how does the Ratio (Plasmodium falciparum [2]) read?
**A.** The Ratio was “inactive”.

**Q.** With CCN(CC)CCCC(C)Nc1ccnc2cc(Cl)ccc12 (configuration not stated) [CHLOROQUINE] as the compound, how does the pIC50 (HMEC-1) read?
**A.** Its pIC50 is under 4.40.

**Q.** What does the source list for N[C@H](CSCc1ccccc1)[C@@H]1CC(Br)=NO1?
**A.** Ratio (Plasmodium falciparum [2]): 1.6 s⁻¹ M⁻¹; IC50 (Plasmodium falciparum [3]): Not Active; IC50 (Plasmodium falciparum [5]): Not Active

**Q.** What does the source list for COC(=O)[C@@H](N)[C@@H]1CC(Br)=NO1?
**A.** selectivity ratio [1]: 39.5; Ratio (Plasmodium falciparum [2]): 10.7 s⁻¹ M⁻¹; pIC50 (HMEC-1): 4.46; pIC50 (Plasmodium falciparum [3]): 6.06; selectivity ratio [4]: 44; pIC50 (Plasmodium falciparum [5]): 6.10

**Q.** What does the source list for N[C@H](C(=O)NCc1ccccc1)[C@@H]1CC(Br)=NO1?
**A.** selectivity ratio [1]: 31; Ratio (Plasmodium falciparum [2]): 0.6 s⁻¹ M⁻¹; pIC50 (HMEC-1): 4.83; pIC50 (Plasmodium falciparum [3]): 6.32; selectivity ratio [4]: 41.4; pIC50 (Plasmodium falciparum [5]): 6.44
